≈ marks a conversion by molar mass, not a printed value. Calls of active or inactive are those of the source. The calls are words filed in the database; no cut-off is given here.
Experiments:
[1] = test system: Candida albicans; assay: Antifungal activity against Candida albicans ATCC MYA-2876 at 100 ug/ml after 48 hrs by micro broth dilution method; format: functional, organism-based
In short: (§1)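 Broth microdilution in RPMI-1640 (NaHCO3, MOPS, pH 7.0). Compounds are dissolved in DMSO and serially diluted 2-fold to eight concentrations, with stocks of […]. Fungal inocula are 2 × 10³ cfu/mL. Plates are incubated 48 h at 28 °C. The MIC is the lowest concentration with no turbidity, and the highest concentration tested is 100 μg/mL.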

[2] = test system: Candida albicans; assay: Antifungal activity against Candida albicans ATCC MYA-2876 after 48 hrs by micro broth dilution method; format: functional; conditions: ATCC MYA-2876, 48 h; in short: as §1
[3] = test system: Candida parapsilosis; assay: Antifungal activity against Candida parapsilosis ATCC 22019 after 48 hrs by micro broth dilution method; format: functional; conditions: Lodderomyces parapsilosis, ATCC 22019, 48 h; in short: as §1
[4] = test system: Aspergillus fumigatus; assay: Antifungal activity against Aspergillus fumigatus CCTCC AF 93048 after 48 hrs by micro broth dilution method; format: functional; conditions: CCTCC AF 93048, 48 h; in short: as §1
[5] = test system: Candida parapsilosis; assay: Antifungal activity against Candida parapsilosis ATCC 22019 at 100 ug/ml after 48 hrs by micro broth dilution method; format: functional, organism-based; in short: as §1
[6] = test system: Aspergillus fumigatus; assay: Antifungal activity against Aspergillus fumigatus CCTCC AF 93048 at 100 ug/ml after 48 hrs by micro broth dilution method; format: functional, organism-based; in short: as §1
[7] = test system: HEK-293T; assay: Cytotoxicity against HEK293T cells assessed as growth inhibition after 48 hrs by MTT assay; format: cell-based; conditions: Homo sapiens
In short: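 293T cells are grown in DMEM with 10% FBS, L-glutamine and penicillin/streptomycin at 37 °C in 5% CO₂. Cells are seeded at 7 × 10³ per well and exposed to six concentrations (0.33-100.0 μM) for 48 h. MTT is then added for 4 h, formazan is dissolved in DMSO and read at 570 nm. IC50 comes from non-linear regression, n = 3 independent experiments.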

[8] = Selectivity index, ratio of IC50 for HEK293T cells to MIC for Candida parapsilosis ATCC 22019; format: toxicity; conditions: human, read-out: Selectivity Index
[9] = Selectivity index, ratio of IC50 for HEK293T cells to MIC for Candida albicans ATCC MYA-2876; format: toxicity; conditions: human, read-out: Selectivity Index
[10] = Selectivity index, ratio of IC50 for HEK293T cells to MIC for Aspergillus fumigatus CCTCC AF 93048; format: toxicity; conditions: human, read-out: Selectivity Index

Compound	Activity [1]	MIC [2] [µg/mL]	MIC [3] [µg/mL]	MIC [4] [µg/mL]	Activity [5]	Activity [6]	IC50 [7] [µg/mL]	selectivity ratio [8]	selectivity ratio [9]	selectivity ratio [10]
C[C@@H]1C[C@H](C)C[C@H](C)[C@@H](O)CC(=O)O[C@H]([C@@H]2CCC[C@H]2C(=O)O)C/C=C/C=C(/C(N)=O)[C@H](O)[C@@H](C)C1	inactive	> 100	> 100	> 100	inactive	inactive	–	–	–	–
C[C@@H]1C[C@H](C)C[C@H](C)[C@@H](O)CC(=O)O[C@H]([C@@H]2CCC[C@H]2C(=O)OCCn2ccnc2)C/C=C/C=C(/C#N)[C@H](O)[C@@H](C)C1	–	–	–	25 (≈ 42.8 µM)	–	–	18.1 (≈ 31 µM)	< 0.18	< 0.18	0.72
C=CCN1CCN(CCOC(=O)[C@@H]2CCC[C@H]2[C@@H]2C/C=C/C=C(/C#N)[C@H](O)[C@@H](C)C[C@H](C)C[C@H](C)C[C@H](C)[C@@H](O)CC(=O)O2)CC1	inactive	–	–	12.5 (≈ 19.5 µM)	inactive	–	22 (≈ 34.3 µM)	< 0.22	< 0.22	1.76
C[C@@H]1C[C@H](C)C[C@H](C)[C@@H](O)CC(=O)O[C@H]([C@@H]2CCC[C@H]2C(=O)OCCN(C)C)C/C=C/C=C(/C#N)[C@H](O)[C@@H](C)C1	–	100 (≈ 178 µM)	100 (≈ 178 µM)	–	–	inactive	39.2 (≈ 70 µM)	0.39	0.39	< 0.39
C[C@@H]1C[C@H](C)C[C@H](C)[C@@H](O)CC(=O)O[C@H]([C@@H]2CCC[C@H]2C(=O)OCCN2CCCCC2)C/C=C/C=C(/C#N)[C@H](O)[C@@H](C)C1	–	100 (≈ 166 µM)	100 (≈ 166 µM)	50 (≈ 83.2 µM)	–	–	27.6 (≈ 46 µM)	0.28	0.28	0.55
C[C@@H]1C[C@H](C)C[C@H](C)[C@@H](O)CC(=O)O[C@H]([C@@H]2CCC[C@H]2C(=O)OCCN2CCN(CCC3OCCO3)CC2)C/C=C/C=C(/C#N)[C@H](O)[C@@H](C)C1	inactive	–	–	12.5 (≈ 17.8 µM)	inactive	–	> 70.1	< 0.7	< 0.7	> 5.61
C[C@@H]1C[C@H](C)C[C@H](C)[C@@H](O)CC(=O)O[C@H]([C@@H]2CCC[C@H]2C(=O)OCCN2CCOCC2)C/C=C/C=C(/C#N)[C@H](O)[C@@H](C)C1	–	100 (≈ 166 µM)	100 (≈ 166 µM)	–	–	inactive	28 (≈ 46.5 µM)	0.28	0.28	< 0.28
C[C@@H]1C[C@H](C)C[C@H](C)[C@@H](O)CC(=O)O[C@H]([C@@H]2CCC[C@H]2C(=O)O)C/C=C/C=C(/C#N)[C@H](O)[C@@H](C)C1 [BORRELIDIN]	inactive	–	50 (≈ 102 µM)	–	–	inactive	14 (≈ 28.5 µM)	0.28	< 0.14	< 0.14
C[C@@H]1C[C@H](C)C[C@H](C)[C@@H](O)CC(=O)O[C@H]([C@@H]2CCC[C@H]2C(=O)OCCN2CCN(CC3CC3)CC2)C/C=C/C=C(/C#N)[C@H](O)[C@@H](C)C1	inactive	–	–	50 (≈ 76.2 µM)	inactive	–	17 (≈ 26 µM)	< 0.17	< 0.17	0.34
C[C@@H]1C[C@H](C)C[C@H](C)[C@@H](O)CC(=O)O[C@H]([C@@H]2CCC[C@H]2C(=O)OCCN2CCN(C)CC2)C/C=C/C=C(/C#N)[C@H](O)[C@@H](C)C1	–	100 (≈ 162 µM)	25 (≈ 40.6 µM)	50 (≈ 81.2 µM)	–	–	58.5 (≈ 94.9 µM)	2.34	0.58	1.17
C[C@@H]1[C@H](O)[C@@H](C)/C=C/C=C/C=C/C=C/C=C/C=C/C=C/[C@H](O[C@@H]2O[C@H](C)[C@@H](O)[C@H](N)[C@@H]2O)C[C@@H]2O[C@](O)(C[C@@H](O)C[C@@H](O)[C@H](O)CC[C@@H](O)C[C@@H](O)CC(=O)O[C@H]1C)C[C@H](O)[C@H]2C(=O)O [AMPHOTERICIN B]	–	2 (≈ 2.16 µM)	1 (≈ 1.08 µM)	2 (≈ 2.16 µM)	–	–	–	–	–	–
C[C@@H]1C[C@H](C)C[C@H](C)[C@@H](O)CC(=O)O[C@H]([C@@H]2CCC[C@H]2C(=O)OCCN2CCN(CC3CCCCC3)CC2)C/C=C/C=C(/C#N)[C@H](O)[C@@H](C)C1	inactive	–	–	25 (≈ 35.8 µM)	inactive	–	23 (≈ 33 µM)	< 0.23	< 0.23	0.92
C[C@@H]1C[C@H](C)C[C@H](C)[C@@H](O)CC(=O)O[C@H]([C@@H]2CCC[C@H]2C(=O)OCCN2CCCC2)C/C=C/C=C(/C#N)[C@H](O)[C@@H](C)C1	–	50 (≈ 85.2 µM)	12.5 (≈ 21.3 µM)	50 (≈ 85.2 µM)	–	–	35.2 (≈ 60 µM)	2.81	0.71	0.71
C[C@@H]1C[C@H](C)C[C@H](C)[C@@H](O)CC(=O)O[C@H]([C@@H]2CCC[C@H]2C(=O)N2CCN(CCO)CC2)C/C=C/C=C(/C#N)[C@H](O)[C@@H](C)C1	inactive	–	–	–	inactive	inactive	–	–	–	–
C[C@@H]1C[C@H](C)C[C@H](C)[C@@H](O)CC(=O)O[C@H]([C@@H]2CCC[C@H]2C(=O)N2CCOCC2)C/C=C/C=C(/C#N)[C@H](O)[C@@H](C)C1	inactive	–	–	–	inactive	inactive	–	–	–	–

— ChEMBL document CHEMBL4382218, “Design, synthesis and antifungal evaluation of borrelidin derivatives” (Bioorg Med Chem, 2018)
